Test results from publication PMC9007039 (Journal of medicinal chemistry, 2021).

Biological target: GPC3 (Homo sapiens, UniProt P51654)
Type: cell-based
Settings: Hep3B cells, 5 µM peptide, confocal microscopy
Procedure, shortened: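 Hep3B cells were seeded at ~70% confluence in EMEM with 10% FBS and no antibiotics. They were transfected with 5 nmol of each of three GPC3 siRNAs or a negative-control siRNA using a lipofection reagent. Knockdown was confirmed by anti-GPC3 Western blot with GAPDH as loading control. Cells were methanol-fixed and stained with 5 µM IRDye800-labelled peptide for 5 min at RT, plus anti-GPC3 and AF488 secondary. Intensities were quantified from confocal images.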

GPC3, sequence (P51654 25-580): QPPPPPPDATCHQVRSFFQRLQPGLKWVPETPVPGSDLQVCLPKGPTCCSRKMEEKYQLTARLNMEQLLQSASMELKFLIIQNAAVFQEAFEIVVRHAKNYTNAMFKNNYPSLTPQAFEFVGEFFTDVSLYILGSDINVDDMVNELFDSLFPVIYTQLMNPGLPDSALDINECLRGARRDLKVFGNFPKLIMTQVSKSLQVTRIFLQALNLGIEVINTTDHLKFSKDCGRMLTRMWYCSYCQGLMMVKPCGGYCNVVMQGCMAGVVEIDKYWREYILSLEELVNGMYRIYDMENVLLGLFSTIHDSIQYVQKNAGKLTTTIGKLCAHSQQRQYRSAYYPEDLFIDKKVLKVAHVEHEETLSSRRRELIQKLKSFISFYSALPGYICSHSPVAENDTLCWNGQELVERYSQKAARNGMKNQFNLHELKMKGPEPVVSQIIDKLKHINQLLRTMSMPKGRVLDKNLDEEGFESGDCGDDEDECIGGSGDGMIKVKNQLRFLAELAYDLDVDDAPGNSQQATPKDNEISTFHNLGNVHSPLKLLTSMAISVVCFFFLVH

difference in fluorescence intensity siCL versus siGPC3 cells, all 3 siRNAs: non-significant difference
Sequence: FEAEHNLALQTL [FEA*-IRDye800]
